ChEMBL document CHEMBL4732265, “Identification of Piperidine-3-carboxamide Derivatives Inducing Senescence-like Phenotype with Antimelanoma Activities” (ACS Med Chem Lett, 2021)
The source made the active and inactive calls. The calls are words filed in the database; no cut-off is given here.

Experiments:
[1] = system: A-375; assay: Induction of senescence in human A-375 cells treated for 3 days by Hoechst staining based imaging analysis; type: functional, cell-based; details: A-375, 72 h
Outline: (§1)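 A375 melanoma cells were treated for 3 days with a 3-fold dilution series in 0.5% DMSO and stained with Hoechst 33342, LysoTracker Red DND-99 and CellMask. Image analysis scored cell and nucleus size, granule size and spacing, and cytoplasmic texture to give the percentage of senescent cells per well. EC50 is the concentration inducing senescence in half the population, taken from dose–response curves. Run in duplicate; Z′ about 0.8.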

[2] = system: A-375; assay: Antiproliferative activity in human A-375 cells assessed as reduction of cell number; type: functional, cell-based
Outline: (§2)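 A375 human melanoma cells exposed to compound for 3 days in 3-fold serial dilution in 0.5% DMSO. Cells were stained with Hoechst 33342, LysoTracker Red DND-99 and CellMask, then imaged and segmented by a customized algorithm. Cell number per well was counted, and IC50 is the concentration reducing cell number by 50%, taken from dose–response curves. Run in duplicate.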

[3] = system: A-375; assay: Induction of senescence-like phenotype in human A-375 cells assessed as phenotypic changes after 3 days; type: functional, cell-based; details: time 3.0 day; outline: as §1
[4] = Metabolic stability at phase 1 in human liver microsomes; type: ADME, Microsome
[5] = system: A-375; assay: Anti melanoma activity in human A-375 cells assessed by decreased cell number measured after 3 days; type: functional, cell-based; details: time 3.0 day; outline: as §2
[6] = Metabolic stability at phase 1 in mouse liver microsomes; type: ADME, Microsome
[7] = system: A-375; assay: Induction of cell senescence in human A-375 cells assessed by increased SA-beta-Gal activity at 37 nM measured after 3 days by Hoechst staining based imaging analysis; type: functional; details: time 3.0 day
Outline: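 A375 cells were treated with or without 37 nM agent in 0.5% DMSO for 3 days. Senescence was read in two ways: by Hoechst 33342/LysoTracker Red/CellMask phenomic imaging, and by SA-β-gal staining.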

[8] = system: A-375; assay: Induction of senescence-like phenotype in human A-375 cells assessed as enlarged cell size after 3 days by staining based imaging assay; type: functional; details: time 3.0 day; outline: as §1
[9] = system: A-375; assay: Anti melanoma activity in human A-375 cells assessed as inhibition of cell growth after 3 days; type: functional, cell-based; details: time 3.0 day; outline: as §2
[10] = system: A-375; assay: Induction of senescence-like phenotype in human A-375 cells assessed as nucleus size with increasing cytoplasmic granularity after 3 days by staining based imaging assay; type: functional, cell-based; details: time 3.0 day; outline: as §1

SMILES	EC50 [1] [µM]	IC50 [2] [µM]	also measured
O=C(Nc1ccc(-c2cscn2)cc1)C1CCCN(Cc2cccnc2)C1 (centres undefined)	> 20	> 20	
O=C(Nc1ccc(-c2ccn[nH]2)cc1)C1CCCN(Cc2ccc(F)c(F)c2)C1 (centres undefined)	0.58	0.52	
O=C(Nc1ccc(-c2cscn2)cc1)C1CCCN(Cc2ccccc2F)C1 (centres undefined)	7	4	
O=C(Nc1ccc(-c2ccncc2)cc1)C1CCCN(Cc2ccc(F)c(F)c2)C1 (centres undefined)	1.18	0.6	
O=C(Nc1ccc(-c2cscn2)cc1)C1CCCN(C(=O)c2ccc(F)c(F)c2)C1 (centres undefined)	> 20	> 20	
O=C(Nc1ccc(-c2ccco2)cc1)C1CCCN(Cc2ccc(F)c(F)c2)C1 (centres undefined)	2.2	1.04	
O=C(Nc1ccc(-c2cscn2)cc1)C1CCCN(Cc2ccc(F)c(F)c2)C1 (centres undefined)	1.24	0.88	Activity [3]: Active; Stabilty [4]: Stable; Activity [5]: Active; Stabilty [6]: Stable
O=C(Nc1ccc(-c2cccnc2)cc1)C1CCCN(Cc2ccc(F)c(F)c2)C1 (centres undefined)	1.06	0.61	
O=C(Nc1ccc(-c2cscn2)cc1)C1CCCN(Cc2ccc(Cl)c(Cl)c2)C1 (centres undefined)	3	1.73	
O=C(Nc1ccc(-c2ccc[nH]2)cc1)[C@H]1CCCN(Cc2ccc(F)c(F)c2)C1	0.14	0.19	
COc1cccc2c1C(=O)c1c(O)c3c(c(O)c1C2=O)C[C@@](O)(C(=O)CO)C[C@@H]3O[C@H]1C[C@H](N)[C@H](O)[C@H](C)O1 [DOXORUBICIN]		0.008	Activity [7]: Active
O=C(Nc1ccc(-c2cscn2)cc1)[C@H]1CCCN(Cc2ccc(F)c(F)c2)C1	0.27	0.19	
O=C(Nc1ccc(-c2cscn2)cc1)C1CCCN(Cc2ccc3cn[nH]c3c2)C1 (centres undefined)	> 20	> 20	
O=C(Nc1ccc(-c2ccccn2)cc1)C1CCCN(Cc2ccc(F)c(F)c2)C1 (centres undefined)	11	9	
O=C(Nc1ccc(-c2cscn2)cc1)C1CCCN(Cc2ccccc2)C1 (centres undefined)	> 20	> 20	
O=C(Nc1ccc(-c2ccc[nH]2)cc1F)[C@H]1CCCN(Cc2ccc(F)c(F)c2)C1	0.1	0.13	
O=C(Nc1ccc(-c2ccoc2)cc1)C1CCCN(Cc2ccc(F)c(F)c2)C1 (centres undefined)	3	1.29	
O=C(Nc1ccc(-c2cscn2)cc1)C1CCCN(Cc2cc(F)c(F)c(F)c2)C1 (centres undefined)	1.26	0.4	
O=C(Nc1ccc2scnc2c1)C1CCCN(Cc2ccc(F)c(F)c2)C1 (centres undefined)	> 20	> 20	
O=C(Nc1ccc(-c2cc[nH]c2)cc1)C1CCCN(Cc2ccc(F)c(F)c2)C1 (centres undefined)	2.61	1.42	
O=C(Nc1ccc(-c2cscn2)cc1)C1CCN(Cc2ccc(F)c(F)c2)C1 (centres undefined)	8	10	
O=C(Nc1ccc(-c2ccc[nH]2)cc1)[C@H]1CCCN(Cc2ccc3c(c2)OCO3)C1	0.16	0.22	
O=C(Nc1ccc(-c2cscn2)cc1)C1CCN(Cc2ccc(F)c(F)c2)CC1	19	> 20	
O=C(Nc1ccc(-c2cscn2)cc1)C1CCCN(Cc2ccc(F)cc2)C1 (centres undefined)	5	2.25	

SMILES	EC50 [1] [µM]	IC50 [2] [µM]	also measured
O=C(Nc1ccc(-c2nccs2)cc1)C1CCCN(Cc2ccc(F)c(F)c2)C1 (centres undefined)	0.8	0.24	
O=C(Nc1ccc(-c2ccc[nH]2)cc1)[C@@H]1CCCN(Cc2ccc(F)c(F)c2)C1	19.9	18	
O=C(Nc1ccc(-c2ccccc2)cc1)C1CCCN(Cc2ccc(F)c(F)c2)C1 (centres undefined)	5	2.58	
Cc1cc(NC(=O)[C@H]2CCCN(Cc3ccc(F)c(F)c3)C2)ccc1-c1ccc[nH]1	3	0.73	
O=C(Nc1ccc(-c2ccc[nH]2)cc1)C1CCCN(Cc2ccc(F)c(F)c2)C1 (centres undefined)	0.72	0.36	
O=C(Nc1ccc(-c2cscn2)cc1)C1CCCN(Cc2ccc3c(c2)OCO3)C1 (centres undefined)	0.6	0.63	
O=C(Nc1ccc(-c2ncc[nH]2)cc1)C1CCCN(Cc2ccc(F)c(F)c2)C1 (centres undefined)	8	19	
O=C(NC1CCCN(Cc2ccc(F)c(F)c2)C1)c1ccc(-c2cscn2)cc1 (centres undefined)	> 20	> 20	
COc1cccc(CN2CCCC(C(=O)Nc3ccc(-c4cscn4)cc3)C2)c1 (centres undefined)	> 20	> 20	
O=C(Nc1ccc(-c2ccc[nH]2)nc1)[C@H]1CCCN(Cc2ccc(F)c(F)c2)C1	4	3.01	
O=C(Nc1ccc(-c2cscn2)cc1)C1CCCN(Cc2cccc(OC(F)(F)F)c2)C1 (centres undefined)	> 20	> 20	
O=C(Nc1ccc(-c2c[nH]cn2)cc1)C1CCCN(Cc2ccc(F)c(F)c2)C1 (centres undefined)	16	> 20	
O=C(Nc1ccc(-c2ccc[nH]2)cn1)[C@H]1CCCN(Cc2ccc(F)c(F)c2)C1	0.04	0.03	Activity [8]: Active; Activity [3]: Active; Stabilty [4]: Stable; Activity [9]: Active; Stabilty [6]: Stable; Activity [10]: Active
O=C(Nc1ccc(-c2cscn2)cc1)C1CCCN(Cc2cc(F)cc(F)c2)C1 (centres undefined)	1.5	1.36	
O=C(Nc1ccc(-c2cscn2)cc1)C1CN(Cc2ccc(F)c(F)c2)C1	> 20	> 20	
O=C(Nc1ccc(-c2ccsc2)cc1)C1CCCN(Cc2ccc(F)c(F)c2)C1 (centres undefined)	1.93	0.95	
O=C(Nc1ccc(-c2cccs2)cc1)C1CCCN(Cc2ccc(F)c(F)c2)C1 (centres undefined)	0.53	0.39	
O=C(Nc1ccc(-c2cscn2)cc1)C1CCCN(Cc2cccc(C(F)(F)F)c2)C1 (centres undefined)	> 20	> 20	
COc1cc(-c2cscn2)ccc1NC(=O)C1CCCN(Cc2ccc(F)c(F)c2)C1 (centres undefined)	4	0.58	
O=C(Nc1ccc(-c2cscn2)cc1)C1CCCN(Cc2cccc(F)c2)C1 (centres undefined)	5	2.45	
O=C(Nc1ccc(-c2cscn2)cc1)[C@@H]1CCCN(Cc2ccc(F)c(F)c2)C1	4	6	
O=C(Nc1ccc(-c2cscn2)cc1)C1CCCN(Cc2cccc(F)c2F)C1 (centres undefined)	10	1.48	
O=C(Nc1ccc(-c2cscn2)cc1)C1CCCN(S(=O)(=O)c2ccc(F)c(F)c2)C1 (centres undefined)	> 20	> 20	
